Compound activity: PubChem, several laboratories
This is a sample that favours compounds with a hit; in the whole collection about 6.8% have one here.
ALR H2O2 inh – inhibitors of human ALR sulfhydryl oxidase, primary screen, biochemical, H2O2 detection, HRP-luminol luminescence, single point | FAD-linked sulfhydryl oxidase ALR (Homo sapiens), P55789 | purified ALR, DTT oxidation | inhibition, % (test concentration not listed) | 3.8% of 290,000 active | AID 485317, 2010;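 active = mean replicate inhibition above about 79%, with every replicate also reaching it, limit read from the data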
HCV core dimer – inhibitors of HCV core protein dimerization, primary screen, biochemical, TR-FRET, high-throughput; inhibition, % at 5 µM; TR-FRET GST/Flag-core106 dimerization, 1536-well; 0.33% of 300,000 active;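 active = inhibition above the mean of all tested compounds plus 3 SD, set per screening campaign, cut at about 45% in these data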
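System – GST-tagged and Flag-tagged HCV core protein residues 1-106 · Repeats – one well for each compound · Technique – TR-FRET 671 and 617 nm emission · Doses – one concentration, 5 µM, in 0.5% DMSO · Times – 4 h, 22.5 °C incubation · Also added – Eu donor and XL665 acceptor anti-tag antibodies · Measure – percent inhibition of core106 dimerization signal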
PHOSPHO1 inh – PubChem AID 1565; recombinant PHOSPHO1, absorbance phosphatase assay; inhibition, % at 13.3 µM; 1.1% of 290,000 active; Phosphoethanolamine/phosphocholine phosphatase (Homo sapiens), Q8TCT1; in the data active = inhibition above about 60%
Target sequence (Q8TCT1 whole entry, looked up): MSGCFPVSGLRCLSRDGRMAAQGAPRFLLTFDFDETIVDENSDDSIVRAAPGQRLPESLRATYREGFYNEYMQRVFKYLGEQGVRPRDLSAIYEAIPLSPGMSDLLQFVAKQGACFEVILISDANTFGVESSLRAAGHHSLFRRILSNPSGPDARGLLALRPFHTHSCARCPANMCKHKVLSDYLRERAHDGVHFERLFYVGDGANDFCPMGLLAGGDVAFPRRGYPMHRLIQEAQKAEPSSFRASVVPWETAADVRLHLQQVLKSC
HSF1 inh – HSF1 inhibitors in luciferase reporter cells, primary screen, cell-based, NIH3T3, luminescence; activity change, negative = inhibition, % at 7.5 µM (by protocol); 0.77% of 300,000 active; NIH3T3-HGL HSE-luciferase, MG132-induced, luminescence 8 h; hits give low values;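 active = more than half of replicate wells show activity change below -50%, luminescence cut by over half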;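 also: luciferase reports HSF-1 transcriptional activity via heat shock element; 0% = median of DMSO wells and -100% = zero luminescence signal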
HSF1 activator – HSF-1 activators, primary screen, NIH3T3-HGL cells, MG132 stress, luminescence, single point. NIH3T3-HGL HSF-1 luciferase reporter, 8 h; 100% = twice DMSO control signal. activation, % at 9 µM. 1.7% of 300,000 active. AID 504408, 2011;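 active = mean replicate activation of at least 50% with a set share of replicates each reaching 50%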;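 also: 0% = median of the neutral control wells and 100% = twice that signal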
AI-2 QS modul – Vibrio harveyi AI-2 quorum sensing modulators, primary screen, JMH597 strain, luminescence/OD600 ratio; Vibrio harveyi JMH597 AI-2 luminescence/OD600 ratio, 9 h; hits give low values; strain lacks LuxN and CqsS sensors; 0 = neutral-control median; activity change, % at 7.5 µM; 0.4% of 300,000 active; in the data active = activity change below about -75%, passing the limit was not always enough;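 also: luminescence divided by OD600 gain over 9 h not by final OD600 alone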
* hit, by the source's call; x = no result shown.

SMILES	ALR H2O2 inh	HCV core dimer	PHOSPHO1 inh	HSF1 inh	HSF1 activator	AI-2 QS modul
CC(=O)N1c2ccc(S(=O)(=O)N3CCC(C(=O)N4CC(C)CC(C)C4)CC3)cc2CC1C (stereo not drawn)	-3.8	7.8	6.9	-10.4	15.8	14.3
COc1cc(C2NC(=S)NC(C)=C2C(=O)Nc2ccc(C)cc2)ccc1O (stereo not drawn)	20.4	-0.6	36.3	43.1	83.7*	40.6
Cc1cc(C)c2c(N)c(-c3nc4ccccc4[nH]3)sc2n1	16.3	-5.7	20.5	33.3	73.2*	40.3
Nc1cccc(-c2nc3ccc(C(=O)c4ccccc4)cc3[nH]2)c1	-11.9	-2.0	x	15.0	28.9	-0.6
Cc1ccc(-c2nc(S(=O)(=O)c3ccc(C)cc3)c(SCC(N)=O)o2)cc1	-18.3	4.5	8.7	-2.4	11.4	20.5
COc1ncccc1-c1nnn(-c2ccccc2)n1	-0.1	-7.1	30.4	32.5	28.6	18.3
CCc1ccc(-c2nc(CS(=O)CC(=O)NC3CC3)c(C)o2)cc1 (stereo not drawn)	98.4*	12.7	22.4	-1.0	-2.9	5.0
C(=Nc1cccc2c(N=Cc3ccco3)cccc12)c1ccco1	2.5	-16.4	18.0	-6.2	-1.9	10.2
CCCCCN(C(=O)CCC(=O)OCc1cccc(C(F)(F)F)c1)c1c(N)n(CCCC)c(=O)[nH]c1=O	-3.0	2.3	14.5	-2.1	-3.4	16.7
FC(F)(F)C1=CC(c2ccc(Cl)cc2)=NCCN1	98.9*	-7.4	20.9	x	x	16.4
Cc1cccc(-n2c(CNC(=O)c3ccc(S(=O)(=O)N4CCCCC4)cc3)n[nH]c2=S)c1	20.7	-0.1	-55.7	-7.3	-10.7	6.4
Oc1ccc(Br)cc1-c1nc2cnccn2c1NC1CCCC1	94.4*	6.0	-14.6	-7.0	-8.8	23.4
COc1ccc(-c2csc(N(CCCN(C)C)C(=O)c3ccc(F)cc3)n2)cc1	86.6*	-7.3	22.0	-0.5	8.7	-0.3
C=CCC1(C(=O)NCCO)CCN(C(=O)OC(C)(C)C)CC1	0.2	-7.2	20.9	-84.5*	-86.7	24.7
O=C(Nc1ccc(Cl)cc1)N1CCCN(c2ccc(C(F)(F)F)cc2[N+](=O)[O-])CC1	4.8	0.3	33.4	13.6	23.6	14.4
O=C(Nc1ccc2c(c1)OCCO2)C1CCN(C(=O)c2ccc([N+](=O)[O-])cc2)CC1	-13.2	-5.1	66.2*	-0.4	13.6	14.0
CCOc1ccccc1N1C(=O)CC(Sc2n[nH]c(-c3ccccc3)n2)C1=O (stereo not drawn)	98.5*	9.6	32.2	-9.8	-22.2	21.7
CC(=O)c1ccc(NC(=O)C2CC(=O)N(C(C)C)C2)cc1 (stereo not drawn)	x	-2.0	42.1	-3.2	6.0	-13.0
O=C(CN1C(=O)CC(c2ccccc2)=Nc2ccccc21)NCc1ccco1	-2.1	3.5	5.5	17.0	71.1*	3.2
Cc1ccc2nc(SCc3ccc([N+](=O)[O-])cc3)nc(C)c2c1	-2.4	3.0	7.0	x	x	14.8
Cc1cc(C)c(C#N)c(SCc2ccc([N+](=O)[O-])cc2)n1	-0.7	1.2	4.9	7.5	52.6*	32.5
COc1cc(/C=N/n2c(=S)[nH]nc(C)c2=O)cc([N+](=O)[O-])c1O	12.9	-0.4	64.2*	0.3	5.1	19.1
O=C(OCC(=O)N1CCCC1=O)c1cc2ccccc2o1	1.5	x	x	x	x	x
CC(C)(C)c1nnc2sc(SCC(=O)N3CCCCC3)nn2c1=O	22.1	x	x	x	x	x
CC(=O)Nc1cc2ccccc2oc1=O	-12.8	-1.3	-14.1	-4.4	-26.0	13.1
O=C(Cc1coc2ccc3ccccc3c12)NC1CCCc2ccccc21 (stereo not drawn)	x	5.6	9.1	34.6	64.9*	19.1
